Broadly, the IC50 is the concentration that inhibits the measured activity by half. The EC50 is the concentration giving half of the maximal effect. A low value points to a more potent agent.

Test [1] has as its target T1, Acetyl-CoA carboxylase 2 (Homo sapiens, UniProt O00763). Briefly: Inhibition of full length recombinant C-terminal His-tagged human ACC2 expressed in baculovirus infected sf9 cells using acetyl-CoA as substrate after 90 mins by ATP consumption assay. The procedure, abridged: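 Recombinant C-terminal His-tagged human ACC2 (50 ng/well) was run in 30 mM HEPES pH 7.5 with 18 mM NaHCO3, 1.0 mg/mL BSA, 0.5 μM ATP, 1 mM DTT, 4 mM MgCl2, 2 mM sodium citrate, 0.5 mM acetyl-CoA and 1% DMSO. Inhibitor ranged 0–100 μM. Enzyme addition started the reaction, then 90 min at 37 °C. Residual ATP was read by luminescence. Triplicates; IC50 from dose–response curves.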
Target sequence in this assay (O00763 whole entry): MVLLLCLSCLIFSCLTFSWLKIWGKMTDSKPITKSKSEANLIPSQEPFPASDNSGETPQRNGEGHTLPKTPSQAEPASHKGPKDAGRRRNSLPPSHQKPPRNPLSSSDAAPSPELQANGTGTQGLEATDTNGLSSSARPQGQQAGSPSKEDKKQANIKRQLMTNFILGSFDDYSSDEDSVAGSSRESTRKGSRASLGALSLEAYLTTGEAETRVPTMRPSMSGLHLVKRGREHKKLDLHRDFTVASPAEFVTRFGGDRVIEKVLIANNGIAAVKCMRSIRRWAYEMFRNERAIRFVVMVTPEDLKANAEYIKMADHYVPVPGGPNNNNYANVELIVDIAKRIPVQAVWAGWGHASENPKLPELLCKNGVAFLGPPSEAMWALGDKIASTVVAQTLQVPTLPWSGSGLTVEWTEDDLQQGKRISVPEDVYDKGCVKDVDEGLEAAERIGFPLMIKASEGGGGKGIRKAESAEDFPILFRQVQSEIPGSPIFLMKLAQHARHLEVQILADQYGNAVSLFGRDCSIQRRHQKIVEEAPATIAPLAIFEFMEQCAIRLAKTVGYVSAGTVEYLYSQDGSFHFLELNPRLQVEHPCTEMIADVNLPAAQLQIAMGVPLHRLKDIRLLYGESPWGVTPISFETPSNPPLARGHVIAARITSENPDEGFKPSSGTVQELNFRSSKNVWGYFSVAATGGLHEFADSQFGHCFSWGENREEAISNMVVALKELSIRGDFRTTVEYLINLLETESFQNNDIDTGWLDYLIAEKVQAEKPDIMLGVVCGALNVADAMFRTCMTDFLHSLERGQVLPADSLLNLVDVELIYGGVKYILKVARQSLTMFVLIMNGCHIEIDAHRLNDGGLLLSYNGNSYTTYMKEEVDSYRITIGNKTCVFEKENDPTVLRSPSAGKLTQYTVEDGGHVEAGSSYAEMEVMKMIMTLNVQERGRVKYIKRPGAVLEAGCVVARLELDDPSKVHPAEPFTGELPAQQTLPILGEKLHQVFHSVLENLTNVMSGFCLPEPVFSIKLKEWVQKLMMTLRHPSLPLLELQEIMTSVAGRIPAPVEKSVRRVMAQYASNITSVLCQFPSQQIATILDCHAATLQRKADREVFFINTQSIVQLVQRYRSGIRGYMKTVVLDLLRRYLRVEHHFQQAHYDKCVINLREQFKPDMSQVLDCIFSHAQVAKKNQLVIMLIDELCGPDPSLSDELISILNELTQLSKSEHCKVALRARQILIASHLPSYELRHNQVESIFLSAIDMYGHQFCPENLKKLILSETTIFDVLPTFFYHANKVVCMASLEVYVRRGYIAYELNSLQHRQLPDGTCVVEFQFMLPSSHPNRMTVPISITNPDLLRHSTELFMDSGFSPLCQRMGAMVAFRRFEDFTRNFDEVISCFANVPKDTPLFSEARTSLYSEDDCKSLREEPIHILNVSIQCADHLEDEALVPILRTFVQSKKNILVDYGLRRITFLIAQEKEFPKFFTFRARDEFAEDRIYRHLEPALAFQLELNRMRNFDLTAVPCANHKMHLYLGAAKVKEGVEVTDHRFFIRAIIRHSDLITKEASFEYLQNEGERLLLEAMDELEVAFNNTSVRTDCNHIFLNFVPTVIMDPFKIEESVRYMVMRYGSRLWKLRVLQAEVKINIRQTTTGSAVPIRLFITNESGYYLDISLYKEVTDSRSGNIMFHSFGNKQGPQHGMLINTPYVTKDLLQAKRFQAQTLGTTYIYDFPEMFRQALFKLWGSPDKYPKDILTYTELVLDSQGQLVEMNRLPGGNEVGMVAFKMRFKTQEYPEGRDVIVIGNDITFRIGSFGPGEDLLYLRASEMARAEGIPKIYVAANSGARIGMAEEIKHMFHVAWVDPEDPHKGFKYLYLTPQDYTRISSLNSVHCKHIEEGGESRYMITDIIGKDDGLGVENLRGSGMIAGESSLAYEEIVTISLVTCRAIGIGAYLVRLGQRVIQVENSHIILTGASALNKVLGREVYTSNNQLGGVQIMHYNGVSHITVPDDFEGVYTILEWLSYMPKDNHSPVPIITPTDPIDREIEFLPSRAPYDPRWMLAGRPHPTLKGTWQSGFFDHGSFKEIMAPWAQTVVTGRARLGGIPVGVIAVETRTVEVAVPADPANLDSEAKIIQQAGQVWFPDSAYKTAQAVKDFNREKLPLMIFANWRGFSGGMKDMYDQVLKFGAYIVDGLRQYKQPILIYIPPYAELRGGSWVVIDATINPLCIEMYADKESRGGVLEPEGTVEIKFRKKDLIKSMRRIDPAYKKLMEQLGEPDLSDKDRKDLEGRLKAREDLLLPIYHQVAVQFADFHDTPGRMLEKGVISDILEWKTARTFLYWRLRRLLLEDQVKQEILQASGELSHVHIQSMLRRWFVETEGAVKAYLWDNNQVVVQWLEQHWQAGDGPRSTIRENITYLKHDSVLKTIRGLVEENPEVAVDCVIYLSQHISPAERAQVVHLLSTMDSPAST

In test [2] the target is T1, Acetyl-CoA carboxylase 2. Briefly: Inhibition of full length recombinant C-terminal His-tagged human ACC2 expressed in baculovirus infected sf9 cells at 30 uM using acetyl-CoA as substrate after 90 mins by ATP consumption assay relative to N-(4-(4-(4-isopropoxyphenoxy)phenyl)but-3-yn-2-yl)acetamide. Put shortly:
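ATP-consumption assay with His-tagged human ACC2 (50 ng/well), 0.5 mM acetyl-CoA, 0.5 μM ATP and bicarbonate/citrate/Mg2+ in HEPES pH 7.5, run 90 min at 37 °C. Residual ATP was measured. Inhibition at 30 μM is expressed as a percentage of the maximum inhibition reached by the reference ACC inhibitor (set to 100%).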
Target sequence in this assay (O00763 whole entry, looked up): as the sequence (O00763 whole entry) above

The target in test [3] is T2, Peroxisome proliferator-activated receptor alpha (Homo sapiens, UniProt Q07869).
T2 sequence (Q07869 whole entry): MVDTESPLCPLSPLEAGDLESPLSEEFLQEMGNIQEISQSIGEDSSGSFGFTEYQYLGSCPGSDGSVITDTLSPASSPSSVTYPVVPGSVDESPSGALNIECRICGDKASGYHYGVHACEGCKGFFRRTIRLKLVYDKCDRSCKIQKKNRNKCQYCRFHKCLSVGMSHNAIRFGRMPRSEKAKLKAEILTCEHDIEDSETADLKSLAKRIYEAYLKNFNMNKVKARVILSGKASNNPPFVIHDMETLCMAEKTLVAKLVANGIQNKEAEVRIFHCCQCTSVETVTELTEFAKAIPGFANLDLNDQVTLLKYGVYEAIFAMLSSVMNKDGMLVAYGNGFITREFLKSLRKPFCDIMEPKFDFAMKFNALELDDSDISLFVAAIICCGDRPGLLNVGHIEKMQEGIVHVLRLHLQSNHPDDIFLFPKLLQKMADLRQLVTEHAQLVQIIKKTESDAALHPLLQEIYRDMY
Briefly: Agonist activity at GAL4-tagged human PPARalpha ligand binding domain chimeric receptor expressed in HEK293 cells after 24 hrs by luciferase reporter gene assay. Type of test: cell-based. The procedure, abridged:
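HEK293 cells seeded at 20% confluence the day before. They were co-transfected by calcium phosphate with a CMX-GAL4N-hPPARα, γ or δ LBD plasmid (30 ng), TK-MH100x4-Luc reporter (100 ng) and CMX-β-galactosidase (10 ng). After 24 h, compound was added for 24 h (final 0.5% DMSO). Luciferase was read and normalized to β-galactosidase (2-nitrophenyl-β-D-galactopyranoside, A405). Triplicates; EC50 taken from dose–response curves.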
(A reporter such as luciferase makes a cellular process visible.)

The target of test [4] is T3, Peroxisome proliferator-activated receptor delta (Homo sapiens, UniProt Q03181).
T3 sequence (Q03181 whole entry): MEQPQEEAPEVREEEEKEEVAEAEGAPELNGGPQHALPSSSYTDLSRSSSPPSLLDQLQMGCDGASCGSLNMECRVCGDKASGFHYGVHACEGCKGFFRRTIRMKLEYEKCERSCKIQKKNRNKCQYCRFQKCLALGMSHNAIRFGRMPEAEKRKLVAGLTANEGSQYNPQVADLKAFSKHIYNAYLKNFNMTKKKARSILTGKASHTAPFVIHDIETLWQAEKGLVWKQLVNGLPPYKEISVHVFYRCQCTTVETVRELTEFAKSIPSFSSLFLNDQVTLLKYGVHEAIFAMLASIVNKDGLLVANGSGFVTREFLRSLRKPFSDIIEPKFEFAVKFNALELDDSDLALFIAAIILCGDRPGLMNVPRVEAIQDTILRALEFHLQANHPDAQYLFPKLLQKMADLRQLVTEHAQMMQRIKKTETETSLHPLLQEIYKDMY
The test is described as follows: Agonist activity at GAL4-tagged human PPARdelta ligand binding domain chimeric receptor expressed in HEK293 cells after 24 hrs by luciferase reporter gene assay. It is filed as cell-based.

Test [5] deals with T4, Peroxisome proliferator-activated receptor alpha (Homo sapiens) (UniProt Q07869).
T4 sequence (whole entry): T2 sequence (Q07869 whole entry)
Briefly: Agonist activity at GAL4-tagged human PPARalpha ligand binding domain chimeric receptor expressed in HEK293 cells after 24 hrs by luciferase reporter gene assay relative to GW7647. Type of test: cell-based.

Test [6] concerns the target T5, Peroxisome proliferator-activated receptor delta (Homo sapiens) (UniProt Q03181).
T5 sequence (whole entry): T3 sequence (Q03181 whole entry)
The test is described as follows: Agonist activity at GAL4-tagged human PPARdelta ligand binding domain chimeric receptor expressed in HEK293 cells after 24 hrs by luciferase reporter gene assay relative to GW501516. Type of test: cell-based.

With `CCCOc1ccc(Oc2ccc(-c3noc(C(C)NC(C)=O)n3)cc2)cc1` (configuration not stated), the concentration for half-maximal inhibition (IC50) on Acetyl-CoA carboxylase 2 [1] came to 610 nM. In addition, the Imax at Acetyl-CoA carboxylase 2 [2] came to 88%.

As to `CCOc1ccc(Oc2ccc(-c3noc(C(C)NC(C)=O)n3)cc2)cc1` (configuration not stated), the IC50 at Acetyl-CoA carboxylase 2 [1] was determined as 420 nM. Further, on Acetyl-CoA carboxylase 2 [2], the Imax is 35%. Moreover, the figures for the EC50 in test [3] and in test [4] were 330 nM and 370 nM, respectively.

On to `CC(=O)N[C@H](C)c1nc(-c2ccc(Oc3ccc(Oc4ccccc4)cc3)cc2)no1`, for which the IC50 at Acetyl-CoA carboxylase 2 [1] is 7500 nM. The Imax on Acetyl-CoA carboxylase 2 [2] is 67%.

Regarding `CC(=O)NC(C)c1nc(-c2ccc(Oc3ccccc3)cc2)no1` (racemic), on Acetyl-CoA carboxylase 2 [1], the IC50 is 290 nM. In addition, the Imax at Acetyl-CoA carboxylase 2 [2] amounted to 45%. Also, the half-maximal effective concentration (EC50) in test [3] and in test [4] was 320 nM each time.

`COc1ccc(Oc2ccc(-c3noc(C(C)NC(C)=O)n3)cc2)cc1` (configuration not stated): the Imax at Acetyl-CoA carboxylase 2 [2] is 17%. In addition, the values for the EC50 in test [3] and in test [4] were 210 nM and 390 nM, respectively.

As for `CC(=O)N[C@@H](C)c1nc(-c2ccc(Oc3ccccc3)cc2)no1`, the IC50 on Acetyl-CoA carboxylase 2 [1] worked out at 220 nM. For the same compound, at Acetyl-CoA carboxylase 2 [2], the Imax came out at 65%. The EC50 in test [3] is 150 nM; in test [4], 290 nM.

Take `CC(=O)N[C@H](C)c1nc(-c2ccc(Oc3ccccc3)cc2)no1`: the Imax at Acetyl-CoA carboxylase 2 [2] was 37%.

As to `CC(=O)NC(C)c1nc(-c2ccc(Oc3ccc(Oc4ccccc4)cc3)cc2)no1` (racemic), the IC50 at Acetyl-CoA carboxylase 2 [1] was 48 nM. Besides, the Imax on Acetyl-CoA carboxylase 2 [2] was 76%.

In the case of `CCCCCCOc1ccc(Oc2ccc(-c3noc(C(C)NC(C)=O)n3)cc2)cc1` (configuration not stated), the IC50 on Acetyl-CoA carboxylase 2 [1] came to 260 nM. Further, the Imax on Acetyl-CoA carboxylase 2 [2] worked out at 93%.

Regarding `CC(=O)NCc1nc(-c2ccc(Oc3ccc(OC(C)C)cc3)cc2)no1`, the IC50 on Acetyl-CoA carboxylase 2 [1] turned out to be 1100 nM. Besides, at Acetyl-CoA carboxylase 2 [2], the Imax amounted to 83%.

Turning to `CC(=O)NC(C)c1nc(-c2ccc(Oc3ccc(OC(C)C)cc3)cc2)no1` (configuration not stated), the IC50 on Acetyl-CoA carboxylase 2 [1] is 100 nM. For the same compound, at Acetyl-CoA carboxylase 2 [2], the Imax came to 74%.

Regarding `CC(=O)NC(C)c1nc(-c2ccc(Oc3ccc(O)cc3)cc2)no1` (configuration not stated), the Imax at Acetyl-CoA carboxylase 2 [2] was found to be 24%. Besides, the EC50 in test [3] and in test [4] was 1000 nM each time. The Emax was in the range of 13 to 33% in test [5] and 2 to 9% in test [6].

Regarding `CC(=O)NC(C)C#Cc1ccc(Oc2ccc(OC(C)C)cc2)cc1` (configuration not stated), the IC50 on Acetyl-CoA carboxylase 2 [1] was 11 nM.

Turning to `CC(=O)NCc1nc(-c2ccc(Oc3ccc(O)cc3)cc2)no1`, the Imax at Acetyl-CoA carboxylase 2 [2] came out at 3%.

Turning to `CC(=O)N[C@@H](C)c1nc(-c2ccc(Oc3ccc(Oc4ccccc4)cc3)cc2)no1`, at Acetyl-CoA carboxylase 2 [1], the concentration for half-maximal inhibition (IC50) came out at 16 nM. At Acetyl-CoA carboxylase 2 [2], the Imax was 86%.

The values above are taken from ChEMBL document CHEMBL3861985, “Discovery of N-(1-(3-(4-phenoxyphenyl)-1,2,4-oxadiazol-5-yl)ethyl)acetamides as novel acetyl-CoA carboxylase 2 (ACC2) inhibitors with peroxisome proliferator-activated receptor α/δ (PPARα/δ) dual agonistic activity” (Bioorg Med Chem, 2016).
